Source: PMC6235538 (Science Advances, 2018)
Bridges are numbered along the chain shown (N, C = ends). Where no end group is shown, it is not given here.

Experiments:
[1] = system: FL-BCRs on transduced Raji lymphoma cells; test: Surface staining of BCR-transduced Raji cells by biotinylated peptides; type: binding, human; settings: synthetic biotinylated peptides, flow cytometry
Procedure, shortened: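 Raji cells were lentivirally transduced with a lymphoma BCR scFv fused to a membrane-anchored human antibody Fc fragment, then FACS-sorted for BCR carriers. Cells were grown with 10% FBS, 10 mM Hepes, penicillin/streptomycin and 2 mM GlutaMAX. Surface staining used synthetic biotinylated peptides and an anti-IgG Fc antibody, read by flow cytometry. One Raji population served as the Fc-staining control.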

[2] = system: cells from FL patient 4 biopsy; test: Flow cytometry staining of control biopsy cells; type: binding, human; settings: control biopsy sample
Procedure, shortened: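 Flow cytometry on control B cells from a lymphoma biopsy, stained with a synthetic biotinylated cyclic peptide ligand. B cells were gated with a B220-specific antibody. Bound peptide was detected with FITC-labelled streptavidin.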

Row | Sequence | binding to BCRs on transduced Raji cells (in words) [1] | staining by the FL1 peptide (in words) [2]
1 | CILDLPKFC (disulfide 1-9 (inferred)) [FL1] | BCRs capable of binding to the peptides were present on these cells | did not demonstrate any significant staining
2 | CMPHWQNHC (disulfide 1-9 (inferred)) [FL2] | BCRs capable of binding to the peptides were present on these cells | –
3 | CTTDQARKC (disulfide 1-9 (inferred)) [FL3] | BCRs capable of binding to the peptides were present on these cells | –
